A selection: hits, their analogues and other compounds. The true share with any hit is near 5.9%.
GASC1 inh: inhibitors of GASC-1 (KDM4C) histone demethylase, primary screen, biochemical, single concentration HTS; 0.15% of 96,000 active; Lysine-specific demethylase 4C (Homo sapiens), Q9H3R0; GST-KDM4C 2-372, H3K9me3 peptide, LANCE TR-FRET; inhibition, % at 12.5 µM;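 active = mean replicate inhibition above about 25%, with at least 55% of replicates also reaching it, limit read from the data, passing the limit was not always enough; inconclusive = only one of those two conditions met; inactive = neither condition met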
Target sequence (Q9H3R0 2-372 limits assumed): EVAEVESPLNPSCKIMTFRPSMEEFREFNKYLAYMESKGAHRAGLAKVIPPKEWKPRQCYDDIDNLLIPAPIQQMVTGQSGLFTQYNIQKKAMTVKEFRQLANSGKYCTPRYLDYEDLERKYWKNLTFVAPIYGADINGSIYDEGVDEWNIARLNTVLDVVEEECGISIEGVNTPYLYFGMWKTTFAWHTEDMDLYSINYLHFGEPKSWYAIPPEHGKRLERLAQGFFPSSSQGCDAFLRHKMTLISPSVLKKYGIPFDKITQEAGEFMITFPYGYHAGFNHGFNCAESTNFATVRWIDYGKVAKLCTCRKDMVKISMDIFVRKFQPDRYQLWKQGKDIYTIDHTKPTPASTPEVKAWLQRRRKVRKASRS
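material = GST-tagged GASC-1 (JMJD2C) catalytic fragment, aa 2-372 | amount = enzyme final amount 10 nM | medium = HEPES buffer, pH 7.5, plus ascorbate | also added = H3K9me3 peptide substrate, Fe(II), 2-oxoglutarate | dosing = single dose | times = 30 min demethylation and 1 h detection at room temperature | detection = LANCE TR-FRET | read-out basis = Fall in 671/618 emission ratio as inhibition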
T cruzi growth-1: T. cruzi intracellular proliferation inhibitors, primary screen, cell-based, beta-gal Tulahuen parasites, NIH3T3 host, luminescence | T. cruzi beta-gal in NIH3T3, GalScreen luminescence, 90 h | inhibition, % at 8.34 µM | 5.9% of 77,000 active | AID 624255, 2012;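 active = mean inhibition above about 93%, with at least 55% of replicates each passing it, limit read from the data, passing the limit was not always enough; inconclusive = only one of those two conditions holds; inactive = neither condition holds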
Pf Dd2 inh: P. falciparum Dd2 growth inhibitors, primary screen, SYBR Green fluorescence, single dose replicates; 72 h; hits give low values; activity change, % at 10 µM; 2.3% of 94,000 active; AID 1159554, 2015; in the data active = activity change below about -80%; inconclusive = no clear call, values can overlap the other calls
IDH1 R132H inh: inhibitors of IDH1 R132H reductase, primary screen, biochemical, plate reader, single point; Isocitrate dehydrogenase [NADP] cytoplasmic (Homo sapiens), O75874; diaphorase/resazurin fluorescence, 60 min; inhibition, % at 10 µM; 0.18% of 70,000 active; AID 624101, 2012; in the data active = inhibition above about 34%; inconclusive = no clear call, values can overlap the other calls; inactive = below about 11%;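 also: 0% = DMSO and 100% = no enzyme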
Target sequence (O75874 whole entry R132H): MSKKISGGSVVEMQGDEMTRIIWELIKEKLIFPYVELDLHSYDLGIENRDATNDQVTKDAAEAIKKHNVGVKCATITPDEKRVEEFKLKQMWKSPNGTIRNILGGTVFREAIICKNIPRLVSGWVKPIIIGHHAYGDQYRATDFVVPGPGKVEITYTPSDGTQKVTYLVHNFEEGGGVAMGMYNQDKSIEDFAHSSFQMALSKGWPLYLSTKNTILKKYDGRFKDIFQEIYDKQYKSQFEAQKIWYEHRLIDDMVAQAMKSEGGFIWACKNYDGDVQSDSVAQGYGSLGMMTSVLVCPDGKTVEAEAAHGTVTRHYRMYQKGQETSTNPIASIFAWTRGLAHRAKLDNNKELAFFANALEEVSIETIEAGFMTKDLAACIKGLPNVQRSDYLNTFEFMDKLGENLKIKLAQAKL
T cruzi growth-2: T. cruzi intracellular proliferation inhibitors, confirmation, cell-based, NIH3T3 host, beta-gal parasite, luminescence, cherry-pick. shares compounds with T cruzi growth-1. T. cruzi beta-gal in NIH3T3, GalScreen luminescence, 90 h. inhibition, % at 8.35 µM. 72% of 5,600 active. AID 651739, 2012;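 active = mean replicate inhibition above about 95% and at least 55% of replicates individually reaching it, limit read from the data; inconclusive = only one of the two criteria is met; inactive = neither criterion is met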
T cruzi growth-3: inhibitors of intracellular T. cruzi replication, confirmation, NIH3T3 host cells, beta-gal parasites, cherry-pick, set 2; shares compounds with T cruzi growth-1; T. cruzi beta-gal in NIH3T3, GalScreen luminescence, 90 h; inhibition, % at 2.09 µM; 21% of 5,600 active; AID 651740, 2012;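 active = mean inhibition above about 95%, with at least 55% of replicates also reaching it, limit read from the data; inconclusive = meets just one of the two conditions; inactive = meets neither condition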;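 also: plate controls were neutral control median for no effect and positive control median for full effect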
3T3 cytotox: cytotoxicity in mouse NIH/3T3 fibroblasts, confirmation, cytotoxicity control for T. cruzi proliferation inhibitor project, cell-based, cherry-pick, single point; cytotoxicity (signal decrease), % at 8.35 µM; shares compounds with T cruzi growth-1; NIH/3T3 viability, CellTiter-Glo ATP luminescence, 90 h; 14% of 5,600 active;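 active = mean signal decrease across replicates above about 35% based on untreated-well scatter, with enough replicates individually passing, limit read from the data; inconclusive = no rule stated though some were filed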;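 also: 0% = median of neutral control wells and 100% = median of positive control wells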
3T3 cytotox 2: NIH/3T3 fibroblast cytotoxicity, confirmation, cytotoxicity control, cell-based, cherry-pick, single point, set 2; shares compounds with T cruzi growth-1; NIH/3T3 viability, CellTiter-Glo ATP luminescence, 90 h; inhibition, % at 24.9 µM; 56% of 5,600 active;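 active = mean loss of cell viability signal at or above a set limit, and enough replicates individually reaching it; inconclusive = meets only the mean limit or only the replicate share; inactive = meets neither condition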;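 also: 0% = median of neutral control wells and 100% = median of positive control wells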
* hit, by the source's call; ? = inconclusive; . = not tested or not shown; ! = not active in a repeat.

SMILES	GASC1 inh	T cruzi growth-1	Pf Dd2 inh	IDH1 R132H inh	T cruzi growth-2	T cruzi growth-3	3T3 cytotox	3T3 cytotox 2
COc1ccccc1C#Cc1ccc([C@H]2[C@H](CO)N3CCCCN(C(=O)C4CCCC4)C[C@@H]23)cc1	.	106.7*	-37.6	.	106.1*	106.5*	42.8*	105.4*
C[C@@H]1CC[C@]2(C(=O)O)CC[C@]3(C(=O)O)C(=CCC4[C@@]5(C)CC[C@H](O[C@@H]6O[C@H](C)[C@H](O)[C@H](O)[C@H]6O)C(C)(C)C5CC[C@]43C)C2[C@H]1C (stereo not given in full)	.	.	.	-0.4	.	.	.	.
COc1ccc(-c2ccc([C@H]3[C@@H](CO)N4CCCCN(C(=O)NC(C)C)C[C@H]34)cc2)cc1	0.2	104.2*	-16.2	.	110.4*	76.6	-10.5	85.4*
C[C@H]1CN([C@@H](C)CO)S(=O)(=O)c2ccc(/C=C/c3ccccc3)cc2O[C@H]1CN(C)C(=O)Nc1ccc(F)cc1	1.7	10.7	14.6	-0.1	.	.	.	.
COc1ccc(-c2ccc3c(c2)O[C@@H](CN(C)C(=O)Nc2ccccc2F)[C@H](C)CN([C@@H](C)CO)S3(=O)=O)cc1	-0.7	73.2	-76.5	0.5	.	.	.	.
Cc1cccc(NC(c2ccccc2[N+](=O)[O-])c2ccc3ccc(C)nc3c2O)n1 (stereo not given)	.	.	.	-0.2	.	.	.	.
O=C(C[C@@H]1CC[C@@H]2[C@H](COC[C@H](O)CN2Cc2nccs2)O1)NCc1ccc(Oc2ccccc2)cc1	-2.6	.	-19.2	.	.	.	.	.
COc1ccc(NC(=O)CSc2ncccn2)cc1Cl	.	.	.	-0.5	.	.	.	.
C[C@@H]1CN([C@H](C)CO)C(=O)c2cc(NC(=O)Nc3ccc(F)cc3)ccc2O[C@@H](C)CCCCO[C@@H]1CN(C)C(=O)NC1CCCCC1	4.5	54.8	-72.1	0.1	.	.	.	.
COc1ccc2c3c(n(C)c2c1)[C@@H](CO)N(S(=O)(=O)c1ccc(C)cc1)CC31CCN(C)CC1	-0.4	.	-58.5	.	.	.	.	.
CC(C)C#Cc1ccc2c(c1)O[C@H](CN(C)CC1CC1)[C@H](C)CN([C@@H](C)CO)S2(=O)=O	-0.1	50.5	-37.7	-0.1	.	.	.	.
OC[C@@H]1[C@H](c2ccc(-c3ccccc3F)cc2)[C@@H]2CN(Cc3cncnc3)CCCCN12	0.1	110.1*	13.1	.	87.6	82.3	-19.6	49.6*
C[C@H](CO)N1C[C@H](C)[C@@H](CN(C)S(C)(=O)=O)Oc2ncc(C#Cc3ccccc3F)cc2C1=O	-4.4	-7.9	6.9	-2.4	.	.	.	.
CN1[C@@H]2c3ccc(C4=CCCCC4)c(=O)n3C[C@@H]2[C@@H](CO)[C@@H]1C(=O)NCc1ccccc1	3.2	102.7*	-8.9	.	96.4*	30.0	10.1	7.4
C[C@@H]1CCCCO[C@H](CN(C)C(=O)Nc2ccc(C(F)(F)F)cc2)[C@@H](C)CN([C@@H](C)CO)C(=O)c2cc(NC(=O)Cc3ccccc3)ccc2O1	-1.1	?	-88.6*	1.6	101.1*	114.4*	1.9	?
C[C@@H]1CN([C@H](C)CO)S(=O)(=O)c2ccc(-c3cncnc3)cc2O[C@@H]1CN(C)Cc1ccncc1	4.0	16.9	7.1	20.5	.	.	.	.
COc1cccc(CO)c1OCC(=O)Nc1ccc(F)cc1	.	.	.	-0.2	.	.	.	.
C[C@H](CO)N1C[C@H](C)[C@@H](CN(C)C(=O)Nc2ccccc2)OCc2cn(nn2)CCCC1=O	-0.4	127.4*!	8.2	1.5	-24.8	-13.9	-9.6	-0.6
C[C@H](CO)N1C[C@H](C)[C@H](CN(C)S(=O)(=O)c2ccc(F)cc2)Oc2ncc(C#Cc3ccccc3)cc2C1=O	-2.7	106.3*	-66.7	-0.2	?	77.5	7.3	28.1*
Cc1ccccc1S(=O)(=O)N(C)C[C@@H]1OCc2cnnn2CCCC(=O)N([C@@H](C)CO)C[C@@H]1C	0.2	?	26.9	.	67.9	47.6	-3.0	14.8
C[C@H](CO)N1C[C@H](C)[C@H](CN(C)S(C)(=O)=O)Oc2ncc(C#Cc3cccc(F)c3)cc2C1=O	-0.3	.	-3.3	.	.	.	.	.
CCCC#Cc1ccc2c(c1)O[C@H](CN(C)C(=O)c1ccccc1)[C@@H](C)CN([C@@H](C)CO)S2(=O)=O	0.2	111.6*	-40.6	-0.4	103.6*	60.2	20.6	35.2*
Cc1c(Cl)c(C)c(Cl)c(OCC(=O)Nc2ccccc2N2CCOCC2)c1Cl	.	.	.	0.2	.	.	.	.
COc1ccc(S(=O)(=O)N(C)C[C@H]2OCCCC[C@H](C)Oc3ccc(NS(=O)(=O)c4ccc(C)cc4)cc3C(=O)N([C@@H](C)CO)C[C@@H]2C)cc1	0.5	?	-68.3	-6.7	100.7*	77.7	6.6	-1.8
Cc1ccc(-c2ccc([C@H]3[C@H]4CN(C(=O)c5ccc(F)cc5)CCCCN4[C@H]3CO)cc2)cc1	-1.0	101.9*	1.5	.	103.2*	31.7	15.9	103.2*
SMILES	GASC1 inh	T cruzi growth-1	Pf Dd2 inh	IDH1 R132H inh	T cruzi growth-2	T cruzi growth-3	3T3 cytotox	3T3 cytotox 2
C[C@@H]1CCCCO[C@H](CN(C)S(=O)(=O)c2ccc(Cl)cc2)[C@@H](C)CN([C@H](C)CO)C(=O)c2cc(NS(=O)(=O)c3ccc(Cl)cc3)ccc2O1	0.5	31.6	-14.6	2.9	.	.	.	.
O=S(=O)(Nc1ccc(Cl)cn1)c1cccc(S(=O)(=O)c2ccccc2)c1	.	.	.	0.3	.	.	.	.
COCCNC(=O)c1ccccc1NC(=O)Nc1ccc(Cl)cc1	.	.	.	0.0	.	.	.	.
O=C(c1cccnc1)N1CCCCN2[C@H](CO)[C@H](c3ccc(C#Cc4ccccc4)cc3)[C@@H]2C1	.	100.5*	11.0	.	109.7*	73.3	61.4*	42.6*
CCC(=O)N1CC[C@@H]2[C@@H](CO)Nc3ccc(-c4ccc(C(=O)N(C)C)cc4)cc3[C@@H]21	0.0	103.0*	-12.4	.	104.0*	46.5	-40.4	-16.2
CCCC#Cc1ccc2c(c1)O[C@H](CN(C)C(=O)c1ccncc1)[C@H](C)CN([C@@H](C)CO)S2(=O)=O	2.6	84.3	-14.4	0.2	.	.	.	.
COc1ccc(-c2ccc3c(c2)[C@@H]2[C@@H](CCN2C(=O)Cc2cccnc2)[C@H](CO)N3C)cc1	-0.9	76.3	-2.8	.	.	.	.	.
C[C@@H]1CN([C@H](C)CO)C(=O)c2cc(NS(=O)(=O)c3ccc(F)cc3)ccc2O[C@@H](C)CCCCO[C@H]1CN(C)C(=O)Nc1ccc(F)cc1	0.6	29.6	-36.7	.	.	.	.	.
OC[C@H]1[C@H](c2ccc(/C=C/c3ccccc3)cc2)[C@@H]2CN(Cc3ccncc3)CCCCN12	4.4	?	-62.2	.	109.6*	51.3	?	103.9*
Cc1cc(C)c(NC(=O)CN(C)S(=O)(=O)c2ccc(F)cc2)c(C)c1	.	.	.	0.0	.	.	.	.

From PubChem
